The full list was thinned out, with hits kept by preference.
B2AR ag = beta2AR agonists driving receptor internalization, primary screen, cell-based, FAP fluorogen, flow cytometry. 340,000 compounds, 0.43% hits. Am2.2-beta2AR cells. Beta-2 adrenergic receptor (Homo sapiens), P07550. response, % (concentration not given with the values);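 active = response above a set limit, near 3 SD of response in nonfluorescent compounds, cut at about 42% in these data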
Target sequence (P07550 whole entry, looked up): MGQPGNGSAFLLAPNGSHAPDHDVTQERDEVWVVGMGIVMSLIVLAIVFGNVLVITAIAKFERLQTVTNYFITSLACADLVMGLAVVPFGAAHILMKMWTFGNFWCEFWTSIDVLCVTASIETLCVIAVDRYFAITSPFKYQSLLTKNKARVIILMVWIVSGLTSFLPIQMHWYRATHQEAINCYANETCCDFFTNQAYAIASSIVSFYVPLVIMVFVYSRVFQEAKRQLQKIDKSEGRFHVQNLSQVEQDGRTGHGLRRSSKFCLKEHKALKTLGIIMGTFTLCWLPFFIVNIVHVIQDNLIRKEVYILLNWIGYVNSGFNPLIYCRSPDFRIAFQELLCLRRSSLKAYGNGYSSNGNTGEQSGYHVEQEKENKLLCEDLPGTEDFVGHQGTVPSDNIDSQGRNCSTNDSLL
CHOP inh = inhibitors of CHOP promoter induction, primary screen, cell-based, unfolded protein response, luciferase reporter; inhibition, % at 10 µM; 220,000 compounds, 3.8% hits; CHO-K1 CHOP-promoter luciferase, tunicamycin-induced, 15-18 h;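 active = compounds that reduced the stress-induced luciferase reporter signal by more than about 70% of percent inhibition, limit read from the data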
VLA-4 inh = inhibition in human VLA-4 binding assay, primary screen, VLA-4 allosteric modulator project, MLPCN library, flow cytometry, VLA-4 expressing cells. Integrin alpha-4 (Homo sapiens), P13612. ligand binding flow cytometry. inhibition, % (about 7 µM as worked out from the volumes in the protocol). 330,000 compounds, 0.2% hits. AID 2557, 2010; in the data active = inhibition above about 50%
XBP1 UPR activ = activators of adaptive XBP1 UPR arm, primary screen, cell-based, CHO-XBP1 luciferase reporter, luminescence, uHTS; 330,000 compounds, 0.33% hits; IRE1-XBP1 UPR activation; percent of tunicamycin response, DMSO as zero; activation, % at 20 µM;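 active = versus positive control, 20 µM dose yields 30% or more activation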
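Material – CHO cell line with stable XBP1 luciferase reporter · Buffer or medium – F12 plus 10% FBS · Compound – single point, 20 µM final compound, 1% DMSO · Schedule – 16-18 h cell attachment at 37 °C, then 6 h compound exposure · Signal – Steady-Glo luminescence read · Benchmarks – high control tunicamycin 10 µg/mL final, low control DMSO vehicle only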
CHOP UPR activ = activators of apoptotic CHOP UPR arm, primary screen, cell-based, CHO-CHOP luciferase reporter, luminescence, uHTS | activation, % at 10 µM | 330,000 compounds, 0.34% hits | UPR activation; percent of tunicamycin response over DMSO baseline;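 active = at 10 µM dose, activation of 40% or more, normalized to positive control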
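System: CHO-CHOP luciferase reporter cell line | Buffer or medium: F12 medium containing 10% fetal bovine serum | Doses: One dose, 10 µM in 0.5% DMSO | Times: 6 h compound exposure at 37 °C after overnight seeding | Signal: Luciferase luminescence | Read-out: % activation vs tunicamycin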
CHOP inh conf = retest of CHOP induction inhibitors, confirmation, cell-based; CHO-CHOP promoter luciferase reporter, tunicamycin-induced, luminescence; 2,100 compounds, 45% hits; shares compounds with CHOP inh; inhibition, % at 10 µM;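 active = mean of three repeat readings of reporter signal inhibition above a set limit, cut at about 70% in these data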
Large screens that a line does not name were inactive (follow-up assays come after a bar, where shown).

Cc1sc(NC(=O)Cn2c(=O)oc3ccccc32)nc1-c1ccc(Cl)cc1	CHOP inh 98 | CHOP inh conf inactive
O=C1CC(=O)NC(SCC(=O)Nc2ccccc2[N+](=O)[O-])=N1	none (no result: CHOP inh)
O=C(CSc1nnc(-c2ccc3c(c2)OCO3)n1-c1ccccc1)c1ccccc1	none
Cc1ccc(/C=C/C(=O)c2c(C)nc3ccccn23)cc1	none
Cc1cc(=O)[nH]c(N=N/C(=N/Nc2ccccc2C)c2ccccc2)n1	CHOP inh 103 | CHOP inh conf inactive
COC(=O)/C=C1\OC(c2ccccc2)=CC1=O	CHOP inh 108 (no result: B2AR ag) | CHOP inh conf inactive
O=C(CCCN1C(=O)/C(=C/c2ccccc2Cl)SC1=S)NNC(=O)c1cccnc1	none
C#CC(=O)N(c1ccc(OC)c(OC)c1)C(C(=O)NC1CCCC1)c1cccs1 (stereo not drawn)	CHOP inh 109 | CHOP inh conf 122
O=C(NCc1ccccc1Cl)C1CCC(CNc2nc(=S)[nH]c3ccccc23)CC1 (stereo not drawn)	CHOP inh 98.1 | CHOP inh conf inactive
COc1ccccc1CN(CC(=O)NCc1ccc(F)cc1)C(=O)c1csnn1	none (no result: CHOP inh)
O=C(/C=C/Nc1ccc(S(=O)(=O)Nc2ncccn2)cc1)c1ccc(Cl)c(Cl)c1	CHOP inh 102 | CHOP inh conf inactive
O=c1c(Cl)nc2cc(Cl)ccc2n1CCNc1ncc(C(F)(F)F)cc1Cl	CHOP inh 107 | CHOP inh conf 128
Clc1ccc(-n2ncc3c(NCc4ccc5c(c4)OCO5)ncnc32)cc1	CHOP inh 104 | CHOP inh conf inactive
O=C(C[C@@H]1C/C=C\C[C@@H](Cc2ccc(F)cc2)C(=O)OCCNC1=O)NCCO	none (no result: CHOP inh)
COc1ccc(NC(=O)C2CCC(=O)N2S(=O)(=O)c2ccc(C)cc2)cc1Cl (stereo not drawn)	none (no result: CHOP inh)
Cc1cc(=O)oc2cc(OC(=O)C3CCN(C(=O)c4ccc(F)cc4)CC3)ccc12	none (no result: CHOP inh)
Cc1ccc(C(=O)c2ccccc2C(=O)OCC(=O)N2CC(C)CC(C)C2)cc1 (stereo not drawn)	none (no result: CHOP inh)
CCOc1ccc(N(CC(=O)Nc2cccc(Cl)c2)S(=O)(=O)c2c(C)noc2C)cc1	CHOP inh 107 | CHOP inh conf 81
Cc1ccc(S(=O)(=O)NCCC(=O)OCc2ccc([N+](=O)[O-])cc2)cc1C	none (no result: CHOP inh)
CCCCCCCSc1nnc(N)s1	none
CCCc1ccc(Oc2cn[nH]c2-c2ccc(O)c(C)c2O)cc1	CHOP inh 105 | CHOP inh conf inactive
COC(=O)c1cn[nH]c1NC(=S)Nc1ccc(Cl)c(Cl)c1	CHOP inh 97 | CHOP inh conf inactive
O=C(NCC1CCCO1)c1ccc2c(=O)n(Cc3ccc(Cl)cc3)c(=S)[nH]c2c1 (stereo not drawn)	CHOP inh 102.8 | CHOP inh conf inactive
COc1ccccc1NS(=O)(=O)c1cc(NC(=O)COc2ccccc2F)ccc1N1CCOCC1	none (no result: CHOP inh)
O=C(CCNS(=O)(=O)/C=C/c1ccccc1)NCCc1c[nH]c2ccccc12	none (no result: CHOP inh)
O=c1/c(=C\c2cccc(O)c2)sc2nc(-c3ccccc3)c(-c3ccccc3)n12	CHOP inh 99 | CHOP inh conf inactive
C#CC(=O)N(c1cccc(OC)c1)C(C(=O)NC1CCCC1)c1cccs1 (stereo not drawn)	CHOP inh 108 | CHOP inh conf 119
O=C(COC(=O)CNS(=O)(=O)c1cccc(Br)c1)Nc1ccccc1Sc1ccccc1	CHOP inh 96 | CHOP inh conf inactive
Cc1c(C(=O)N/N=C/c2ccc(Cl)cc2)[nH]c2ccc(Cl)cc12	CHOP inh 98 | CHOP inh conf inactive
COc1ccccc1N1CCN(C2CCCN(C(=O)CN3CCCCC3=O)C2)CC1 (stereo not drawn)	none (no result: CHOP inh)
COC(=O)c1sccc1NC(=O)c1cc(-c2ccc(C)cc2)nc2ccccc12	none
COc1ccc(OC)c(/C=N/NC(=O)CSc2cc(C)nc3c(OC)cccc23)c1	CHOP inh 105.3 | CHOP inh conf inactive
O=c1c2c([N+](=O)[O-])cc([N+](=O)[O-])cc2sn1-c1ccc(Br)cc1	CHOP inh 96.6 | CHOP inh conf inactive
Cc1ccc(C(=O)OCC(=O)NCCC2=CCCCC2)cc1N	none
CCCc1nc(NCc2ccco2)c(C#N)c2c1COC(C)(C)C2	CHOP inh 104.0 | CHOP inh conf inactive

Screens (PubChem BioAssay)
